Assay outcomes: PubChem BioAssay, Johns Hopkins Ion Channel Center
In the library only some 3.5% were active in any assay of this set; here they are far more common.
MrgX1 PAM – positive allosteric modulators of MrgX1, primary screen, HEK293 cells, Fluo-4 calcium flux | B-score at 10 µM | FDSS; hits give high values | Mas-related G-protein coupled receptor member X1 (Homo sapiens), Q96LB2 | AID 588675, 2011 | actives 0.63% (n = 310,000);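 active means plate-corrected calcium response at least 3 library SD above typical, normal starting fluorescence, not activating the receptor alone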;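 further: compound read alongside a low EC10 to EC30 dose of BAM8-22 agonist; peak minus trough fluorescence over baseline measured at the second addition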
Target sequence (Q96LB2 whole entry, looked up): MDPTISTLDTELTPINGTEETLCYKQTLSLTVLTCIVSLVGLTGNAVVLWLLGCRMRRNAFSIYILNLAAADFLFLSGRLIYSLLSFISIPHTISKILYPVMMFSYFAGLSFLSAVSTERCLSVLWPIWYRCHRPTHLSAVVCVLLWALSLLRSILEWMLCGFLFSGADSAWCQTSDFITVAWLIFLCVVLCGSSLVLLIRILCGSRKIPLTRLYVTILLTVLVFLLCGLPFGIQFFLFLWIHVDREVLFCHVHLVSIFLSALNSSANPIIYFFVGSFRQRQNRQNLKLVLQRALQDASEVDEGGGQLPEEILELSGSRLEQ
MrgX1 antag – antagonists of human MrgX1 receptor, primary screen, HEK293 cells, Fluo-4 calcium flux; B-score at 10 µM; actives 1.3% (n = 310,000); BAM8-22 antagonism; hits give low values; AID 588676, 2011;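 active means calcium-response B-score plate-corrected more than 3 library SD below zero, starting fluorescence within 5 deviations, no agonist response on first addition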;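 further: peak minus trough fluorescence over baseline after final BAM8-22 challenge near maximal dose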
RGS4 block – RGS4 inhibitors, primary screen, cell-based, HEK293 M3R inducible RGS4, calcium flux; Regulator of G-protein signaling 4 (Homo sapiens), P49798; Fluo-4 calcium flux; hits give high values; triggered by carbachol at its EC20; B-score at 10 µM; actives 0.45% (n = 310,000); AID 463165, 2010;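 active means B-score, a plate-corrected calcium signal, over three deviations above library mean, with baseline fluorescence within five deviations of library mean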;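 further: RGS4 expression induced by doxycycline in cells with stable M3 receptor; B-score is computed from the integrated fluorescence ratio over baseline after carbachol; higher B-score means a larger calcium signal and so more RGS4 inhibition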
Target sequence (P49798 whole entry, looked up): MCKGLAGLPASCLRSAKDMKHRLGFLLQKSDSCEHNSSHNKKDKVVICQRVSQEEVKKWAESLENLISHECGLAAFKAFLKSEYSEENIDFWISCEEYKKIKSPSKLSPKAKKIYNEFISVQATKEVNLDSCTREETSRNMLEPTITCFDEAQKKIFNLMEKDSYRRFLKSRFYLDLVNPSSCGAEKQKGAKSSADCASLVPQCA
RGS4 pot – RGS4 potentiators or activators, primary screen, cell-based, HEK293 M3R inducible RGS4, calcium flux; carbachol calcium flux Fluo4; hits give low values; actives 0.92% (n = 310,000); AID 463111, 2010; B-score at 10 µM;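 active means B-score of the integrated calcium signal more than 4 SD below the library mean, with starting fluorescence not abnormally high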;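 further: negative B-score means reduced calcium response which marks RGS4 activation or potentiation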
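Reagent: ECmax carbachol challenge; Test system: M3R-expressing HEK293 line, RGS4 induced by doxycycline; Schedule: overnight RGS4 induction, 30 min dye load 37 °C, 20 min compound RT; Detection: calcium dye Fluo4 fluorescence; Read-out: Agonist-evoked peak-minus-minimum fluorescence over baseline, integrated ratio, B score.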
MrgX1 agonist – agonists of human MrgX1 receptor, primary screen, HEK293 cells, Fluo-4 calcium flux. actives 0.44% (n = 310,000). B-score at 10 µM. AID 588627, 2011. Fluo-4 calcium fluorescence, agonist mode; hits give high values. Mas-related G-protein coupled receptor member X1 (Homo sapiens), Q96LB2;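 active means calcium response B-score plate-corrected fluorescence ratio at least 3 library SD, with starting fluorescence B-score inside 5 SD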
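Material: MrgX1-expressing HEK293 cells; input: 15,000 cells per well; doses: test compound given as first of three sequential additions; schedule: overnight plating before 1 h dye loading; technique: Fluo-4 NW calcium-flux fluorescence, kinetic read; evaluation: baseline-normalised fluorescence change ratio, B-scored; control set: plate-wise positive and negative controls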
MrgX1 ant reconf – MrgX1 receptor antagonists, duplicate retest, confirmation, HEK293 cells, Fluo-4 calcium flux; shares compounds with MrgX1 antag; remaining BAM8-22 calcium response % of control (hits give low values), % at 10 µM; BAM8-22 calcium flux; hits give low values; actives 19% (n = 2,300);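 active means remaining agonist calcium response no higher than 100% minus 3 SD of agonist-only control wells, with starting fluorescence near control levels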;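 further: agonist BAM8-22 given at a near maximal EC90 to ECmax level; peak minus minimum fluorescence divided by baseline after agonist addition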
HEK293 Ca flux – nonspecific calcium signal in parental HEK293, confirmation, counter-screen for MrgX1 antagonist project, parental HEK293 cells, Fluo-4 calcium flux. shares compounds with MrgX1 antag. Fluo-4 calcium fluorescence, FDSS. fluorescence ratio F(max-min)/F0 at 10 µM. actives 2% (n = 4,000);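 active means duplicate-averaged calcium fluorescence ratio at least three times the standard deviation of buffer wells, a nonspecific response in parental cells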
HEK293 Ca counter – calcium response in parental HEK293 cells, primary screen, counter-screen for MrgX1 allosteric activator project, cell-based, Fluo-4 calcium flux, duplicate; AID 624114, 2012; Fluo-4 fluorescence ratio; hits give high values; actives 0.4% (n = 4,000); shares compounds with MrgX1 antag; fluorescence ratio F(max-min)/F0 at 10 µM;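 active means calcium fluorescence ratio, averaged over duplicates, at least 3 SD of the buffer-well ratio, meaning a nonspecific response in receptor-free cells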;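 further: untransfected parental HEK293 lacking MrgX1 used as counterscreen for MrgX1 allosteric activators; fluorescence change taken during the second addition on a kinetic imager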
HEK293 Ca cntr2 – calcium response in parental HEK293 cells, primary screen, counter-screen for MrgX1 agonist project, cell-based, Fluo-4 calcium flux, duplicate, agonist mode. shares compounds with MrgX1 antag. Fluo-4 calcium fluorescence (FDSS); hits give high values. fluorescence ratio F(max-min)/F0 at 10 µM. actives 8.7% (n = 4,000);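 active means calcium fluorescence ratio at least three times the spread of buffer wells, meaning a non-specific response in parental cells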
The depositor's hits bear a star.

How did Cn1c(=O)cc(OCC(=O)NCc2cccs2)c2ccccc21 do in these assays?
MrgX1 PAM: inactive; MrgX1 antag: -7.1*; RGS4 block: inactive; RGS4 pot: inactive; MrgX1 agonist: inactive; MrgX1 ant reconf: inactive; HEK293 Ca flux: inactive; HEK293 Ca counter: inactive; HEK293 Ca cntr2: inactive

What do the screens show for `Cc1ccc(C(c2nnnn2C2CCCC2)N2CCN3CCCC3C2)cc1` (configuration not stated)?
MrgX1 PAM: inactive; MrgX1 antag: -6.4*; RGS4 block: inactive; RGS4 pot: inactive; MrgX1 agonist: inactive; MrgX1 ant reconf: inactive; HEK293 Ca flux: inactive; HEK293 Ca counter: inactive; HEK293 Ca cntr2: inactive

Results for COc1ccc(CN(C(=O)CSc2nnc(-c3ccc(F)cc3)o2)c2ccc(F)cc2)cc1 ?
MrgX1 PAM: inactive; MrgX1 antag: inactive; RGS4 block: inactive; RGS4 pot: inactive; MrgX1 agonist: inactive

What do the screens show for `Cc1ccccc1NC(=O)Cc1nc(CCl)cs1`?
MrgX1 PAM: inactive; MrgX1 antag: -5.4*; RGS4 block: inactive; RGS4 pot: inactive; MrgX1 agonist: inactive; MrgX1 ant reconf: inactive; HEK293 Ca flux: inactive; HEK293 Ca counter: inactive; HEK293 Ca cntr2: inactive

Results for CCc1nc(SCC(=O)Nc2ccccc2Cl)n[nH]1 ?
MrgX1 PAM: inactive; MrgX1 antag: inactive; RGS4 block: inactive; RGS4 pot: inactive; MrgX1 agonist: inactive

How did Clc1ccc(C(c2ccccc2)N2CCNCC2)cc1 (configuration not stated) do in these assays?
MrgX1 PAM: inactive; MrgX1 antag: -6.3*; RGS4 block: inactive; RGS4 pot: inactive; MrgX1 agonist: inactive; MrgX1 ant reconf: inactive; HEK293 Ca flux: inactive; HEK293 Ca counter: inactive; HEK293 Ca cntr2: inactive

Results for C=CCn1c(SCc2cccc(C#N)c2)nnc1-c1ccccc1O ?
MrgX1 PAM: inactive; MrgX1 antag: -4.6*; RGS4 block: inactive; RGS4 pot: inactive; MrgX1 agonist: inactive; MrgX1 ant reconf: inactive; HEK293 Ca flux: inactive; HEK293 Ca counter: inactive; HEK293 Ca cntr2: inactive

How did CC1CN(c2ccccc2)c2nc3c(c(=O)[nH]c(=O)n3C)n2C1 (configuration not stated) do in these assays?
MrgX1 PAM: inactive; MrgX1 antag: -6.7*; RGS4 block: inactive; RGS4 pot: inactive; MrgX1 agonist: inactive; MrgX1 ant reconf: inactive; HEK293 Ca flux: inactive; HEK293 Ca counter: inactive; HEK293 Ca cntr2: inactive

How did Fc1ccc(C2N(c3ccccc3)C(=S)N3CCCN23)cc1 (configuration not stated) do in these assays?
MrgX1 PAM: inactive; MrgX1 antag: inactive; RGS4 block: inactive; RGS4 pot: inactive; MrgX1 agonist: inactive

How did Cc1ccc2oc(C(=O)Nc3nnc(C)s3)c(C)c2c1 do in these assays?
MrgX1 PAM: inactive; MrgX1 antag: -4.7*; RGS4 block: inactive; RGS4 pot: inactive; MrgX1 agonist: inactive; MrgX1 ant reconf: inactive; HEK293 Ca flux: inactive; HEK293 Ca counter: inactive; HEK293 Ca cntr2: inactive

How did C=CCn1c(SCc2ccc(C#N)cc2)nnc1-c1cccc(Cl)c1 do in these assays?
MrgX1 PAM: inactive; MrgX1 antag: inactive; RGS4 block: inactive; RGS4 pot: inactive; MrgX1 agonist: inactive

What do the screens show for `O=C(c1cc(F)c(F)cc1Cl)N1CCOCC1`?
MrgX1 PAM: inactive; MrgX1 antag: inactive; RGS4 block: inactive; RGS4 pot: inactive; MrgX1 agonist: inactive

Results for NCCCC[C@@H](C(=O)N1CCNCC1)n1cc(CN)nn1 ?
MrgX1 PAM: inactive; MrgX1 antag: -7.1*; MrgX1 agonist: inactive; MrgX1 ant reconf: inactive; HEK293 Ca flux: inactive; HEK293 Ca counter: inactive; HEK293 Ca cntr2: inactive

How did COc1ccc(OC(=O)COc2cccc(C)c2)cc1 do in these assays?
MrgX1 PAM: inactive; MrgX1 antag: inactive; RGS4 block: inactive; RGS4 pot: inactive; MrgX1 agonist: inactive

How did COc1ccc(C2NC(C(=O)O)Cc3c2[nH]c2ccccc32)cc1OC (configuration not stated) do in these assays?
MrgX1 PAM: inactive; MrgX1 antag: -6.7*; RGS4 block: inactive; RGS4 pot: inactive; MrgX1 agonist: inactive; MrgX1 ant reconf: inactive; HEK293 Ca flux: inactive; HEK293 Ca counter: inactive; HEK293 Ca cntr2: inactive

Results for Cn1cnnc1SCC(=O)Nc1ccc(OC(F)F)cc1 ?
MrgX1 PAM: inactive; MrgX1 antag: -4.9*; RGS4 block: inactive; RGS4 pot: inactive; MrgX1 agonist: inactive; MrgX1 ant reconf: 84%*; HEK293 Ca flux: inactive; HEK293 Ca counter: inactive; HEK293 Ca cntr2: inactive

How did CCCCC1CCC(C(=O)N(C)CC(=O)Nc2cccc(F)c2)CC1 (configuration not stated) do in these assays?
MrgX1 PAM: inactive; MrgX1 antag: -5.4*; RGS4 block: inactive; RGS4 pot: inactive; MrgX1 agonist: inactive; MrgX1 ant reconf: inactive; HEK293 Ca flux: inactive; HEK293 Ca counter: inactive; HEK293 Ca cntr2: inactive

What do the screens show for `COC(=O)c1ccc(COc2ccc(CNCc3ccc(Cl)cc3)cc2)cc1`?
MrgX1 PAM: inactive; MrgX1 antag: inactive; RGS4 block: inactive; RGS4 pot: inactive; MrgX1 agonist: inactive

Results for Cc1ccc(S(=O)(=O)N2CCN(c3ncnc4sccc34)CC2)cc1 ?
MrgX1 PAM: inactive; MrgX1 antag: inactive; RGS4 block: inactive; RGS4 pot: inactive; MrgX1 agonist: inactive

How did CC1CCN(C(=O)Cn2nnc(-c3ccc(C(C)C)cc3)n2)CC1 do in these assays?
MrgX1 PAM: inactive; MrgX1 antag: inactive; RGS4 block: inactive; RGS4 pot: inactive; MrgX1 agonist: inactive
